pIC50: −log10 of the molar value. The source made the active and inactive calls. The calls are words filed in the database; no cut-off is given here.
Experiments:
HCT-116 [1] = assay: Cytotoxicity against human HCT116 cells; format: functional, cell-based
In short: (§1)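 Growth inhibition measured by a previously published method in KB (oral epidermoid carcinoma) and HCT-116 (human colon carcinoma) cells. Taxotere served as the reference compound. IC50 was reported.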

Bcl-2-like protein 1 = Bcl-2-like protein 1 (Homo sapiens, UniProt Q07817); assay: Displacement of fluorescently-tagged BH3 peptide from Bcl-XL by fluorimetric assay; details: for pIC50: read-out: IC50
Bcl-2-like protein 1, sequence (Q07817 whole entry): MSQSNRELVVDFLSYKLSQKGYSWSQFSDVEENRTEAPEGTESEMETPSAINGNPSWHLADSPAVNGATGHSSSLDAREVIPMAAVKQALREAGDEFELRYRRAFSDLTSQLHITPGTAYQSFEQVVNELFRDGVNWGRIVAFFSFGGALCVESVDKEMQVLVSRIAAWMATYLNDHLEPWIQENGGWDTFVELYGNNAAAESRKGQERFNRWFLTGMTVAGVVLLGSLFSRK
In short: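 Fluorescence-polarization competition assay in which test compound displaces a fluorescent-tagged Bak BH3-domain peptide from Bcl-xL. Unlabeled Bak(BH3) peptide served as the positive control. Output was percent inhibition of labeled-peptide binding, or IC50 as the concentration giving 50% inhibition.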

KB [2] = assay: Cytotoxicity against human KB cells; format: functional, cell-based; in short: as §1
KB [3] = assay: Cytotoxicity against human KB cells at 10 ug/mL; format: functional, cell-based
In short: (§2)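 Single-concentration screen at 10 µg/mL in KB (oral epidermoid carcinoma) and HCT-116 (human colon carcinoma) cells, run by a previously published cytotoxicity method. Taxotere served as the reference.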

HCT-116 [4] = assay: Cytotoxicity against human HCT116 cells at 10 ug/mL; format: functional, cell-based; in short: as §2

## C[C@]12C[C@]34CC[C@@H]5[C@](C)([C@H](O)CC[C@@]5(C)C(=O)O)[C@@H]3C[C@H]1[C@H]2C4
HCT-116 [1]
  pIC50: < 4.50
Bcl-2-like protein 1
  IC50: Not Active
KB [2]
  pIC50: < 4.50
KB [3]
  inhibition: inactive
HCT-116 [4]
  inhibition: inactive

## CO[C@@]1(C)C[C@]23CC[C@@H]4[C@](C)([C@H](O)CC[C@@]4(C)C(=O)O)[C@H]2C=C[C@@H]1C3
HCT-116 [1]
  pIC50: < 4.54
Bcl-2-like protein 1
  IC50: Not Active
KB [2]
  pIC50: < 4.54
KB [3]
  inhibition: inactive
HCT-116 [4]
  inhibition: inactive

## C[C@]12CCC[C@@](C)(C(=O)O)[C@@H]1CC[C@]13C[C@@H]4[C@H](C[C@H]12)[C@]4(C)C3
Bcl-2-like protein 1
  pIC50: 3.40

## CC(=O)O[C@@]12CO[C@@H]1C[C@H](O)[C@@]1(C)C(=O)[C@H](O)C3=C(C)[C@@H](OC(=O)[C@H](O)[C@@H](NC(=O)OC(C)(C)C)c4ccccc4)C[C@@](O)([C@@H](OC(=O)c4ccccc4)[C@H]21)C3(C)C [DOCETAXEL]
HCT-116 [1]
  pIC50: 8.92
KB [2]
  pIC50: 9.82

## C[C@]12[C@H](O)CC[C@@](C)(C(=O)O)[C@@H]1CC[C@]13C[C@@H](C=C[C@@H]12)[C@@](C)(O)C3
HCT-116 [1]
  pIC50: < 4.52
Bcl-2-like protein 1
  IC50: Not Active
KB [2]
  pIC50: < 4.52
KB [3]
  inhibition: inactive
HCT-116 [4]
  inhibition: inactive

## C[C@]12CCC[C@@](C)(C(=O)O)[C@@H]1CC[C@]13C[C@@H](C=C[C@@H]12)[C@@](C)(O)C3
HCT-116 [1]
  pIC50: < 4.50
Bcl-2-like protein 1
  pIC50: 3.42
KB [2]
  pIC50: < 4.50
KB [3]
  inhibition: inactive
HCT-116 [4]
  inhibition: inactive

## C[C@]12CCC[C@@](C)(C(=O)O)[C@@H]1CC[C@]13C[C@@H]4[C@H](C[C@H]12)[C@]4(CO)C3
HCT-116 [1]
  pIC50: < 4.50
Bcl-2-like protein 1
  pIC50: 3.66
KB [2]
  pIC50: < 4.50
KB [3]
  inhibition: inactive
HCT-116 [4]
  inhibition: inactive

## CC1=C[C@]23CC[C@@H]4[C@](C)([C@H](O)CC[C@@]4(C)C(=O)O)[C@H]2[C@H]2[C@H](C3)[C@@H]12
HCT-116 [1]
  pIC50: < 4.50
Bcl-2-like protein 1
  IC50: Not Active
KB [2]
  pIC50: < 4.50
KB [3]
  inhibition: inactive
HCT-116 [4]
  inhibition: inactive
